Measured values as given in ChEMBL document CHEMBL5154918, “Synthesis and Biological Characterization of a Series of 2-Sulfonamidebenzamides as Allosteric Modulators of MrgX1” (ACS Med Chem Lett, 2022).

Assays:
[1] = biological target: T1, Mas-related G-protein coupled receptor member X1 (Homo sapiens, UniProt Q96LB2); assay: Positive allosteric modulator activity at human MRGPRX1 expressed in HEK293 cells assessed as maximal efficacy at 5 uM in presence of BAM8-22 by Fluo4-dye based FLIPR assay relative to control; format: cell-based
[2] = biological target: T1, Mas-related G-protein coupled receptor member X1; assay: Positive allosteric modulator activity at human MRGPRX1 expressed in HEK293 cells in presence of BAM8-22 by Fluo4-dye based FLIPR assay; format: cell-based
Procedure, shortened: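 HEK293 cells expressing MrgX1. Compounds tested in the presence of 10 nM BAM8-22. Emax normalized to control compound ML382; mean ± SEM of n = 2 experiments.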

[3] = Plasma protein binding in human assessed as unbound fraction; format: ADME, cell-free; conditions: read-out: PPB
Procedure, shortened: (§1)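 Equilibrium dialysis in human and mouse plasma; results expressed as […] fraction unbound.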

[4] = Plasma protein binding in mouse assessed as unbound fraction; format: ADME, cell-free; conditions: read-out: PPB; procedure, shortened: as §1
[5] = Microsomal stability in mouse liver microsomes assessed as intrinsic clearance; format: ADME, Microsome; conditions: read-out: CLH
Procedure, shortened: (§2)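 Intrinsic clearance measured in human and mouse liver microsomes. Hepatic clearance predicted from it with the well-stirred organ CL model, binding terms excluded.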

[6] = Microsomal stability in human liver microsomes assessed as intrinsic clearance; format: ADME, Microsome; conditions: read-out: CLH; procedure, shortened: as §2
[7] = Drug concentration in Sprague-Dawley rat brain at 0.25 mg/kg measured up to 48.25 hrs; format: ADME, organism-based; conditions: read-out: Ct
Procedure, shortened: (§3)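 Brain sampled on Day 2 at 0.25 h, with matching plasma, after a 0.25 mg/kg IV cassette dose (5-in-1) in male Sprague–Dawley rats. Vehicle was DMSO:PEG400:EtOH:Saline (5:48:10:37). Kp is total brain/plasma concentration ratio.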

[8] = Half life in mouse at 2 mg/kg, ip administered as discrete dose; format: ADME, organism-based; conditions: in vivo
Procedure, shortened: (§4)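 Discrete (single-compound) mouse PK, dosed IP at 2 mg/kg in 10% DMSO/10% cremophor EL/30% PEG400/50% water. Plasma and brain concentrations measured; brain:plasma ratio reported.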

[9] = Ratio of drug concentration in brain to plasma in Sprague-Dawley rat at 0.25 mg/kg measured after 15 mins; format: ADME, organism-based; conditions: brain and plasma; procedure, shortened: as §3
[10] = AUC in mouse at 2 mg/kg, ip administered as discrete dose; format: ADME, organism-based; parameters: dose 2 mg/kg, route ip; conditions: in vivo; procedure, shortened: as §4
[11] = AUC in Sprague-Dawley rat at 0.25 mg/kg, iv bolus injection administered as cassette dose; format: ADME, organism-based; parameters: dose 0.25 mg/kg, route iv; conditions: in vivo
Procedure, shortened: (§5)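 Male Sprague–Dawley rats, 5-in-1 cassette, 0.25 mg/kg IV of each test article in DMSO:PEG400:EtOH:Saline (5:48:10:37). Plasma sampled at 0.0833, 0.25, 0.5, 1, 3, 4, 8 and 24 h, plus Day 2 at 0.25 h post dose.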

Translocator protein = Translocator protein (Homo sapiens, UniProt P30536); assay: Binding affinity to peripheral benzodiazepine receptor (unknown origin)
[12] = Half life in Sprague-Dawley rat at 0.25 mg/kg, iv bolus injection administered as cassette dose; format: ADME, organism-based; conditions: in vivo; procedure, shortened: as §5
[13] = Volume of distribution at steady state in Sprague-Dawley rat at 0.25 mg/kg, iv bolus injection administered as cassette dose; format: ADME, organism-based; conditions: in vivo, read-out: Vdss; procedure, shortened: as §5
[14] = Ratio of drug concentration in brain to plasma in mouse at 2 mg/kg, ip administered as discrete dose; format: ADME, organism-based; conditions: brain and plasma, read-out: BPR; procedure, shortened: as §4
[15] = Cmax in mouse at 2 mg/kg, ip administered as discrete dose; format: ADME, organism-based; parameters: dose 2 mg/kg, route ip; conditions: in vivo; procedure, shortened: as §4
[16] = Drug concentration in Sprague-Dawley rat plasma at 0.25 mg/kg measured up to 48.25 hrs; format: ADME, organism-based; procedure, shortened: as §3
[17] = Tmax in mouse at 2 mg/kg, ip administered as discrete dose; format: ADME, organism-based; conditions: in vivo; procedure, shortened: as §4
[18] = Clearance in Sprague-Dawley rat at 0.25 mg/kg, iv bolus injection administered as cassette dose; format: ADME, organism-based; conditions: in vivo; procedure, shortened: as §5
[19] = filed as positive allosteric modulator

T1 sequence (Q96LB2 whole entry): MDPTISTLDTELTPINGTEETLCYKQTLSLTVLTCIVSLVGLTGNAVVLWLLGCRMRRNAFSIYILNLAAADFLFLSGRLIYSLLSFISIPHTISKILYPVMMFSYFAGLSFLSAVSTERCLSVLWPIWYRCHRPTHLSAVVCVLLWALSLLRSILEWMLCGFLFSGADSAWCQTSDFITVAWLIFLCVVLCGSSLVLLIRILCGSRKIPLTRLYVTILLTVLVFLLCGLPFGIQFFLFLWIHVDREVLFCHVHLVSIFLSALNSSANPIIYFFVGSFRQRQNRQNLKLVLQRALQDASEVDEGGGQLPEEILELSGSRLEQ
Translocator protein, sequence (P30536 whole entry): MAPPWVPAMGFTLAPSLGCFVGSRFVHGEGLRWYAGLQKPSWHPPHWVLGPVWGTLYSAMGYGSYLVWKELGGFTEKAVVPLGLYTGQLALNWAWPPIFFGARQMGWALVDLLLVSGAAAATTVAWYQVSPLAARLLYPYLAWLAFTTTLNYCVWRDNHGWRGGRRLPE

| SMILES | Emax [1] | EC50 [2] | Emax [1, 19] | further results |
| --- | --- | --- | --- | --- |
| O=C(Nc1cccc2c1OCCC2)c1ccccc1NS(=O)(=O)C1CC1 | 27% | – | – | – |
| CCCOc1ccccc1NC(=O)c1ccccc1NS(=O)(=O)C1CC1 | – | 506 nM | 80.8% | fraction unbound [3]: < 0.003; fraction unbound [4]: 0.015; CLint scaled [5]: 4890 mL/min/kg; CLint scaled [6]: 116 mL/min/kg |
| CCOc1ccccc1NC(=O)c1ccc(C)cc1NS(=O)(=O)C1CC1 | 3.2% | – | – | – |
| COc1ccc(NC(=O)c2ccccc2NS(=O)(=O)C2CC2)cc1 | -15.6% | – | – | – |
| CCOc1ccccc1NC(=O)c1ccccc1NS(=O)(=O)C1CC1 | – | 124 nM | 100% | fraction unbound [3]: 0.004; fraction unbound [4]: 0.017; CLint scaled [5]: 1060 mL/min/kg; CLint scaled [6]: 61.9 mL/min/kg |
| Cc1ccc(NS(=O)(=O)C2CC2)c(C(=O)Nc2ccccc2OCC(F)(F)F)c1 | – | 369 nM | 89.9% | – |
| CCOc1ccccc1NC(=O)c1cc(C)ccc1NS(=O)(=O)C1CC1 | – | 103 nM | 104% | fraction unbound [3]: 0.003; fraction unbound [4]: 0.043; CLint scaled [5]: 410 mL/min/kg; CLint scaled [6]: 75.1 mL/min/kg |
| COc1ccccc1N(C)C(=O)c1ccccc1NS(=O)(=O)C1CC1 | -11.9% | – | – | – |
| O=C(c1ccccc1NS(=O)(=O)C1CC1)N1CCOc2ccccc21 | 2.7% | – | – | – |
| CCOc1ccc(F)cc1NC(=O)c1cc(C)ccc1NS(=O)(=O)CC | – | 80 nM | 128% | fraction unbound [3]: 0.003; fraction unbound [4]: 0.014; CLint scaled [5]: 1000 mL/min/kg; CLint scaled [6]: 69.3 mL/min/kg |
| O=C(Nc1ccccc1OCC1CC1)c1ccccc1NS(=O)(=O)C1CC1 | – | 1360 nM | 61.5% | – |
| O=C(Nc1cccc2c1OC(F)(F)O2)c1ccccc1NS(=O)(=O)C1CC1 | 14.6% | – | – | – |
| CCOc1cccnc1NC(=O)c1ccccc1NS(=O)(=O)C1CC1 | 1.6% | – | – | – |
| CCOc1ccc(F)cc1NC(=O)c1cc(F)ccc1NS(=O)(=O)C1CC1 | – | 13 nM | 127% | concentration at 48.25 h [7]: 55.9 ng/g; half-life [8]: 7.2 min; Kp at 0.25 h [9]: 0.19; AUC [10]: 426 ng·h/mL; AUC [11]: 304 ng·h/mL; Ki (Translocator protein): 71 nM; half-life [12]: 24.6 min; fraction unbound [3]: 0.002; Vd [13]: 0.34 L/kg; Kp [14]: 0.2; fraction unbound [4]: 0.011; Cmax [15]: 1280 ng/mL; CLint scaled [5]: 980 mL/min/kg; concentration at 48.25 h [16]: 297 ng/mL; Tmax [17]: 10.2 min; CLint scaled [6]: 59.4 mL/min/kg; clearance [18]: 14.1 mL/min/kg |
| CCOc1ccccc1Nc1nn(S(=O)(=O)C2CC2)c2ncccc12 | -11.7% | – | – | – |
| O=C(Nc1ccccc1OCC(F)(F)F)c1ccccc1NS(=O)(=O)C1CC1 | – | 502 nM | 95% | fraction unbound [3]: 0.004; fraction unbound [4]: 0.022; CLint scaled [5]: 979 mL/min/kg; CLint scaled [6]: 40.2 mL/min/kg |
| O=C(c1ccccc1NS(=O)(=O)C1CC1)N1CCCc2ccccc21 | 6.8% | – | – | – |
| CC(C)Oc1ccccc1NC(=O)c1ccccc1NS(=O)(=O)C1CC1 | – | 2830 nM | 83.1% | – |
| CCOc1ccccc1NC(=O)c1ccc(NS(=O)(=O)C2CC2)cc1 | – | – | 70.6% | – |
| CCOc1ccc(F)cc1NC(=O)c1cc(Cl)ccc1NS(=O)(=O)CC | – | 206 nM | 118% | – |
| CCOc1ccccc1NC(=O)c1cccc(NS(=O)(=O)C2CC2)c1 | -44.4% | – | – | – |
| CCOc1cc(F)ccc1NC(=O)c1ccccc1NS(=O)(=O)C1CC1 | -10.5% | – | – | – |
| CCOc1ccc(NC(=O)c2ccccc2NS(=O)(=O)C2CC2)c(OCC)c1 | – | 1090 nM | 73.2% | – |
| CCOc1ccccc1NC(=O)c1cc(F)ccc1NS(=O)(=O)C1CC1 | – | 173 nM | 102% | fraction unbound [3]: 0.004; fraction unbound [4]: 0.041; CLint scaled [5]: 383 mL/min/kg; CLint scaled [6]: 45.4 mL/min/kg |
| CCOc1ccccc1NC(=O)c1ccncc1NS(=O)(=O)C1CC1 | 12.1% | – | – | – |
| O=C(Nc1cccc2c1OCO2)c1ccccc1NS(=O)(=O)C1CC1 | 7.4% | – | – | – |
| CCOc1ccccc1-c1nnc(-c2ccccc2NS(=O)(=O)C2CC2)o1 | 6.7% | – | – | – |
| CCOc1ccccc1NC(=O)c1cc(Cl)ccc1NS(=O)(=O)CC | – | 407 nM | 89.2% | – |
| CCOc1ccccc1NC(=O)c1ccc(F)cc1NS(=O)(=O)C1CC1 | – | 860 nM | 67.6% | – |
